Only some compounds are listed: those with a hit (about 2.3% of all), similar ones and a draw of the others.
PAD4 inh – inhibitors of human PAD4. Q9UM07. recombinant PAD4, RCA probe fluorescence polarization. inhibition, % at 6.36 µM. 0.41% of 330,000 active. AID 485272;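 active = percent inhibition above a cutoff equal to the mean of all tested compounds plus 3 SD, cut at about 15% in these data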
Target sequence (Q9UM07 whole entry, looked up): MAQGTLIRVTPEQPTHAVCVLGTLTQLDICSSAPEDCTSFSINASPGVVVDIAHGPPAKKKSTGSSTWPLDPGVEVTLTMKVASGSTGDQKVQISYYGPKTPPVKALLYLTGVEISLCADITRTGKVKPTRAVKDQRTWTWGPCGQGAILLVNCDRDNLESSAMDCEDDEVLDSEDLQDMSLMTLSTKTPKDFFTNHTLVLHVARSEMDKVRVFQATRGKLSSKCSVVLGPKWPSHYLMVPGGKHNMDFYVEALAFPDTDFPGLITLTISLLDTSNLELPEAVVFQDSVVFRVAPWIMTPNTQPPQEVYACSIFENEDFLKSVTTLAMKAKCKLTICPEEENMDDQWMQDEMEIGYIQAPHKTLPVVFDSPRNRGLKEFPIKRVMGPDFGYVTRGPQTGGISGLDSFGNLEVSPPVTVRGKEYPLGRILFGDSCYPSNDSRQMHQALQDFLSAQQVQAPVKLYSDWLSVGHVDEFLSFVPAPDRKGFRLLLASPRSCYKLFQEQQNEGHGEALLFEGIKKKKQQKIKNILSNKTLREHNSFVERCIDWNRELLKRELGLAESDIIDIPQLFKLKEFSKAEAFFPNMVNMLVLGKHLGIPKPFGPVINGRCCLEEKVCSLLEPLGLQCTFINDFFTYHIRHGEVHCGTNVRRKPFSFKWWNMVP
RBBP9 inh – human RBBP9 hydrolase inhibition; O75884; recombinant RBBP9, FP-Rh probe fluorescence polarization; inhibition, % at 7.94 µM; 0.2% of 220,000 active;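 active = inhibition above the campaign mean of all tested compounds plus 3 SD, cut at about 14% in these data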
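Test system – recombinant human RBBP9 · Input – RBBP9 2.5 µM in dispensing solution, pre-mixing · Medium – Tris buffer pH 8.0, NaCl, Pluronic · Schedule – preincubation 30 min plus labeling 45 min at 25 °C · Measured by – fluorescence polarization · Measure – % inhibition · Controls – DMSO and no-protein wells · Replicates – one well per compound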
GSTO1 inh – GSTO1 inhibition, counter-screen for RBBP9 inhibitors; P78417; recombinant GSTO1, activity-based probe fluorescence polarization; 1.1% of 300,000 active; inhibition, % at 5.96 µM;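 active = inhibition above the campaign mean inhibition plus 3 SD, cut at about 35% in these data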
Fam108B inh – blocks mouse Fam108B hydrolase in RBBP9 counter-screen; 0.33% of 300,000 active; inhibition, % at 9.51 µM; recombinant Fam108B, FP-Rh probe fluorescence polarization;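 active = inhibition above the screen mean inhibition plus 3 SD, computed separately per campaign, cut at about 18% in these data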;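 also: inhibitors lower polarization as less probe binds the enzyme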
PME-1 primary – blocks human protein phosphatase methylesterase 1. 0.53% of 320,000 active. Q9Y570. AID 2130. recombinant PME-1, FP-Rh probe fluorescence polarization. inhibition, % at 5.9 µM;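 active = inhibition above the campaign mean of all compounds plus 3 SD, cut at about 26% in these data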;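 also: competitive labeling of PME-1 active site by serine hydrolase directed probe; inhibitors block probe labeling so polarization falls and inhibition rises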
PRMT1 inh – PRMT1 (human) inhibition, primary screen. Q99873. recombinant PRMT1, activity-based probe fluorescence polarization. inhibition, % at 2.79 µM. 1.3% of 370,000 active;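 active = inhibition above about 21% made by adding two undisclosed values, limit read from the data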
RBBP9 inh conf – confirmation of human RBBP9 inhibitors. shares compounds with RBBP9 inh. recombinant RBBP9, FP-Rh probe fluorescence polarization. inhibition, % at 7.94 µM. 36% of 410 active. AID 1537;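 active = inhibition above the hit cutoff derived for the primary screen, cut at about 15% in these data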
Fam108b confirm – Fam108b (mouse) hydrolase inhibition, confirmation assay. shares compounds with Fam108B inh. recombinant Fam108b, FP-Rh probe fluorescence polarization. inhibition, % at 9.51 µM. 44% of 930 active. AID 1978;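 active = inhibition above a limit from the primary screen, the mean over all compounds plus 3 SD, cut at about 19% in these data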;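 also: inhibitors free the probe so polarization falls as inhibition rises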
Fam108b inh – inhibits mouse Fam108b in gel-based ABPP | shares compounds with Fam108B inh | recombinant Fam108b, fluorophosphonate probe | inhibition, % at 20 µM | 44% of 260 active; in the data active = inhibition above about 40%
GSTO1 inh conf – confirmation of human GSTO1 inhibitors; shares compounds with GSTO1 inh; recombinant GSTO1, probe fluorescence polarization; inhibition, % at 5.96 µM; 54% of 2,400 active; AID 2176;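 active = inhibition above the primary screen's cutoff, its mean inhibition plus 3 SD, cut at about 35% in these data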;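 also: loss of polarization as inhibitors block binding of rhodamine sulfonate ester activity probe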
PAD4 confirm – PAD4 (human) inhibition, confirmed | 28% of 1,200 active | inhibition, % at 6.36 µM | recombinant PAD4, RCA probe fluorescence polarization | shares compounds with PAD4 inh | AID 488796;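 active = mean inhibition across replicates above the hit cutoff set by the earlier primary screen, cut at about 15% in these data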;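 also: inhibitors block active-site labeling by the probe so polarization falls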
PRMT1 inh conf – PRMT1 (human) inhibition, FP confirmation; shares compounds with PRMT1 inh; 42% of 3,300 active; inhibition, % at 2.79 µM; recombinant His-PRMT1, activity-based probe fluorescence polarization;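 active = mean inhibition across replicates above the hit cutoff derived for the earlier primary screen, cut at about 22% in these data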
Hits are given with their value; – = inactive; · = not tested or not shown; + = active, no number.

SMILES	PAD4 inh	RBBP9 inh	GSTO1 inh	Fam108B inh	PME-1 primary	PRMT1 inh	RBBP9 inh conf	others
CC(=O)Nc1ccc(S(=O)(=O)NNC(=O)c2ccc([N+](=O)[O-])cc2)cc1	–	·	–	–	–	–	·
NS(=O)(=O)c1ccc(N/N=C/c2ccc3c(c2)OCO3)c([N+](=O)[O-])c1	–	–	–	–	–	–	·
Cc1ccsc1/C=C1/C(=O)NN(c2ccccc2)C1=O	–	–	–	–	–	–	·
COC(=O)/C(=C/Nc1ccc(O)cc1)[N+](=O)[O-]	68	38	75	–	–	47	–	GSTO1 inh conf=–;PAD4 confirm=–
O=C(CSc1nnc(NC(=O)C2CCC2)s1)Nc1ccccc1	–	·	–	–	–	–	·
CC(C)(C)CC(=O)Nc1ccc(-c2nnc3n2CCCCC3)cc1	–	·	–	–	–	–	·
COC/C=C/C1=CC2=CC(=O)C(C)(OC(=O)c3cnc4ccccc4n3)C(=O)C2=CN1CCCCO (centres undefined)	–	·	–	–	–	–	·
COc1cccc(NC2c3ccccc3C(=O)N2Cc2ccccc2Cl)c1 (centres undefined)	–	–	–	–	–	–	·
NS(=O)(=O)c1ccc(N/N=C/c2ccc(O)c(O)c2O)c([N+](=O)[O-])c1	·	64	·	·	·	46	84	PRMT1 inh conf=79
CCOC(=O)C1=C(C)N(c2ccc(C)cc2)C(=O)/C1=C\c1ccc(O)c(OC)c1	–	15	46	–	–	–	29	GSTO1 inh conf=–
Oc1c(Br)cc(Br)cc1CNc1cccc2cccnc12	18	·	67	36	–	–	·	Fam108b confirm=–;GSTO1 inh conf=92;PAD4 confirm=–
C#CCOCCOCCOCCNc1nc(N2CCN(C(=O)[C@H](Cc3cc4ccccc4[nH]3)n3cc([C@@H](N)C(C)CC)nn3)CC2)nc(N2CCN(C(=O)[C@H](CCCCN)n3cc([C@@H](N)CO)nn3)CC2)n1 (some centres undefined)	–	–	–	–	–	·	·
Cc1cc(N)ccc1-n1c(C)ccc1C	90	31	82	42	90	–	–	Fam108b confirm=–;PAD4 confirm=–
O=c1[nH]nc(CNc2ccc(O)cc2)c2ccccc12	55	17	82	–	45	25	–	GSTO1 inh conf=–;PAD4 confirm=–
COc1ccccc1CN(C)C[C@@H]1OCc2cnnn2CCCC(=O)N([C@H](C)CO)C[C@H]1C	·	·	·	·	·	–	·
O=c1[nH]nc(CNc2ccc(C(F)(F)F)cc2)c2ccccc12	–	–	–	–	–	–	·
N#CC1=C(N)Oc2ccc3ccc(O)cc3c2C1c1ccsc1 (centres undefined)	·	53	·	·	·	83	47	PRMT1 inh conf=–
COc1ccc(C(=O)Nc2ccc(-c3nnn(CC(=O)N4CCN(C(=O)c5ccco5)CC4)n3)cc2)cc1	–	–	–	–	–	–	·
CN(C)c1ccc(NC(=O)Nc2csc3ccccc23)cc1	–	19.5	–	19.4	–	–	58.2	Fam108b confirm=26.7
O=C(Oc1ccc(-c2cnc3ccccc3n2)cc1)c1ccc(Br)o1	39	17	–	–	–	–	–	PAD4 confirm=27
COc1ccc(NC(=O)C2CCCN(c3ncccn3)C2)cc1 (centres undefined)	–	·	–	–	–	–	·
Cc1nc2scc(-c3ccccc3)c2c(=O)n1N=C1C=CC(=O)C=C1	·	49	·	·	·	90	59	PRMT1 inh conf=94
O=S(=O)(c1cccs1)N1CN(Cc2ccco2)c2nc3ccccc3nc21	77	34	37	28	34	–	–	Fam108b confirm=–;PAD4 confirm=–
Cc1c(NC(=O)/C(C#N)=C/c2ccccc2)c(=O)n(-c2ccccc2)n1C	–	–	–	–	–	–	·
Cc1ccccc1-n1sc2cc(F)ccc2c1=O	21	63	–	–	–	88	72	PAD4 confirm=28
SMILES	PAD4 inh	RBBP9 inh	GSTO1 inh	Fam108B inh	PME-1 primary	PRMT1 inh	RBBP9 inh conf	others
O=C(CCn1c(=O)oc2ccccc21)Nc1cccc([N+](=O)[O-])c1	–	·	–	–	–	–	·
Cc1ccc(N(CC(=O)Nc2c(C)n(C)n(-c3ccccc3)c2=O)S(C)(=O)=O)c(C)c1	–	–	–	–	–	–	·
O=c1c2ccccc2sn1-c1ccccc1	36	51	–	–	–	95	50	PAD4 confirm=41
CC(=O)Nc1ccc2cc3ccc(NC(C)=O)cc3nc2c1	–	50	–	–	–	37	–	PRMT1 inh conf=22
CN(C)S(=O)(=O)c1cccc(NC(=S)N/N=C/c2ccc(O)c(O)c2O)c1	·	32	·	·	·	36	51	PRMT1 inh conf=84
Cc1ccccc1N1C(=O)C(Cl)=C(N2CCOCC2)C1=O	–	·	–	–	–	–	·
N#CCCN(CCC#N)C(=O)C1c2ccccc2Oc2ccccc21	101	·	52	67	84	48	·	Fam108b confirm=–;GSTO1 inh conf=–;PAD4 confirm=–
CC(=O)c1c(C)[nH]c(C2=NNC(=NCc3ccccc3)SC2)c1C	–	–	–	–	–	–	·
O=c1cc(-c2ccc(O)cc2)oc2c(-c3c(O)cc(O)c4c(=O)cc(-c5ccc(O)cc5)oc34)c(O)cc(O)c12	–	·	·	·	·	–	·
N#Cc1ccc(-c2ccccc2)nc1SCC(=O)c1cc2ccccc2oc1=O	–	30	–	–	–	34	–	PRMT1 inh conf=–
CCOC(=O)C1CCN(c2nc(N)c3c(N)nc(SCC(=O)O)cc3c2C#N)CC1	·	17	·	·	·	55	39	PRMT1 inh conf=26
C/C(=C\C(=O)c1cccnc1)Nc1ccc(O)cc1	98	43	38	48	–	–	–	Fam108b confirm=–;GSTO1 inh conf=–;PAD4 confirm=–
CCn1c(CSc2nnc(-c3ccncc3)n2C)nc2cc(C(=O)O)ccc21	52	17	–	29	40	–	21	Fam108b confirm=37;Fam108b inh=–;PAD4 confirm=62
O=C1c2c(O)cccc2Cc2cccc(O)c21	–	·	45	22	37	–	·	Fam108b confirm=43;GSTO1 inh conf=–
Cc1cc(SCC(=O)c2ccc3c(c2)OCO3)nc2ccccc12	–	–	–	–	–	–	·
CCOC(=O)c1ccccc1NS(=O)(=O)c1ccc(OCC)cc1	–	–	–	–	–	–	·
O=C(O)COc1ccccc1/C=C1\SC(=S)N(NC(=O)c2ccccc2O)C1=O	–	·	–	–	–	–	·
CC(=O)N(C1=C(Cl)C(=O)c2ccccc2C1=O)C1CCCCC1	17	55	56	–	–	92	89	GSTO1 inh conf=73;PAD4 confirm=–
C=CCC[C@@H](Cc1ccc(F)cc1)C(=O)OC[C@@H](Cc1c[nH]c2ccccc12)NC(=O)[C@@H](CC=C)CC(=O)N[C@H](CO)Cc1ccccc1	–	·	·	·	·	–	·
O=c1ccc2[n+]([O-])c3ccc(O)cc3oc-2c1	·	+	·	·	·	119	–	PRMT1 inh conf=69
Oc1ccc(/C=N/NC2=NCCCCC2)cc1	–	16.5	–	–	–	–	–

From PubChem
